Measurements taken from ChEMBL document CHEMBL2390913, “In vitro biosynthesis, isolation, and identification of predominant metabolites of 2-(4-(2-hydroxyethoxy)-3,5-dimethylphenyl)-5,7-dimethoxyquinazolin-4(3H)-one (RVX-208)” (Eur J Med Chem, 2013).

Columns and labels:
[1] = Drug metabolism in calf liver microsomes assessed per 4 mg/ml of protein at 0.5 mM after 24 hrs by LC-MS/MS analysis in presence of 5 mM UDPGA; type: ADME, Bos taurus, Microsome; details: cattle, read-out: Drug metabolism
How it was run: (§1)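 Optimization incubations with rabbit or calf liver microsomes or rabbit S9. Final substrate was 0.2, 0.5 or 2 mM, from DMSO stocks diluted 100-fold. Protein was 1 or 4 mg/mL and UDPGA 5 or 25 mM. Other components were 100 mM potassium phosphate pH 7.4 and an NADPH regenerating system. Microsomes were pre-treated on ice with alamethicin. Reactions ran at 37 °C, were stopped with methanol, processed, and analysed by LC/MS.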

[2] = Drug metabolism in calf liver microsomes assessed per 4 mg/ml of protein at 2 mM after 24 hrs by LC-MS/MS analysis in presence of 5 mM UDPGA; type: ADME, Bos taurus, Microsome; details: cattle, read-out: Drug metabolism; how it was run: as §1
[3] = Drug metabolism in New Zealand White rabbit liver microsomes assessed per mg/ml of protein at 0.5 mM after 24 hrs by LC-MS/MS analysis in presence of 25 mM UDPGA; type: ADME, Oryctolagus cuniculus, Microsome; details: read-out: Drug metabolism; how it was run: as §1
[4] = Drug metabolism in New Zealand White rabbit liver microsomes assessed per mg/ml of protein at 0.2 mM after 24 hrs by LC-MS/MS analysis in presence of 25 mM UDPGA; type: ADME, Oryctolagus cuniculus, Microsome; details: read-out: Drug metabolism; how it was run: as §1
[5] = Drug metabolism in New Zealand White rabbit liver S9 fraction assessed per mg/ml of protein at 0.2 mM after 24 hrs by LC-MS/MS analysis in presence of 5 mM UDPGA; type: ADME, subcellular, Oryctolagus cuniculus; details: read-out: Drug metabolism; how it was run: as §1
[6] = Drug metabolism in New Zealand White rabbit liver microsomes assessed per mg/ml of protein at 0.5 mM after 24 hrs by LC-MS/MS analysis in presence of 5 mM UDPGA; type: ADME, Oryctolagus cuniculus, Microsome; details: read-out: Drug metabolism; how it was run: as §1
[7] = Drug metabolism in New Zealand White rabbit liver microsomes assessed per 4 mg/ml of protein at 0.5 mM after 24 hrs by LC-MS/MS analysis in presence of 5 mM UDPGA; type: ADME, Oryctolagus cuniculus, Microsome; details: read-out: Drug metabolism; how it was run: as §1
[8] = Activity at human recombinant glucuronyl transferase at 100 uM after 1 to 24 hrs by LC-MS/MS analysis in presence of UDPGA; type: ADME
How it was run: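 Recombinant human UDP-glucuronyl transferases. The mix held 100 mM potassium phosphate pH 7.4, 3.3 mM MgCl2, 5 mM UDPGA, and enzyme protein at 0.025–1 mg/mL depending on the enzyme. Substrate came from a 10 mM methanol stock. Mixtures were pre-warmed 5 min at 37 °C, the enzyme was added, and they were shaken at 37 °C for 1, 6 or 24 h. Methanol quench, centrifugation, filtration, drying, resuspension, LC/MS.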

[9] = Drug metabolism in New Zealand White rabbit liver S9 fraction assessed per mg/ml of protein at 0.5 mM after 24 hrs by LC-MS/MS analysis in presence of 5 mM UDPGA; type: ADME, subcellular, Oryctolagus cuniculus; details: read-out: Drug metabolism; how it was run: as §1
[10] = Drug metabolism in New Zealand White rabbit liver S9 fraction assessed per 4 mg/ml of protein at 0.5 mM after 24 hrs by LC-MS/MS analysis in presence of 5 mM UDPGA; type: ADME, subcellular, Oryctolagus cuniculus; details: read-out: Drug metabolism; how it was run: as §1
Liver microsomes = assay: Drug metabolism in human liver microsomes assessed as M5 metabolite level at 100 uM after 4 hrs by LC/MS analysis in presence of UDPGA; type: ADME, Microsome
How it was run: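 Human liver microsomes under the screening protocol. Mix: 0.50 mg protein in 0.5 mL, 100 mM potassium phosphate pH 7.4, NADPH regenerating system, 5 mM UDPGA, 5 mM D-saccharic acid lactone. Microsomes were pre-incubated with alamethicin and the mix pre-warmed 5 min at 37 °C. After 4 h at 37 °C, the reaction was diluted with cold methanol and centrifuged. The filtered supernatant went to analytical HPLC; the M5 fraction was taken for MS/MS.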

[11] = Drug metabolism in New Zealand White rabbit liver S9 fraction assessed per mg/ml of protein at 0.2 mM after 24 hrs by LC-MS/MS analysis in presence of 25 mM UDPGA; type: ADME, subcellular, Oryctolagus cuniculus; details: read-out: Drug metabolism; how it was run: as §1
[12] = Drug metabolism in New Zealand White rabbit liver microsomes assessed per mg/ml of protein at 2 mM after 24 hrs by LC-MS/MS analysis in presence of 25 mM UDPGA; type: ADME, Oryctolagus cuniculus, Microsome; details: read-out: Drug metabolism; how it was run: as §1
[13] = Drug metabolism in New Zealand White rabbit liver S9 fraction assessed per mg/ml of protein at 2 mM after 24 hrs by LC-MS/MS analysis in presence of 25 mM UDPGA; type: ADME, subcellular, Oryctolagus cuniculus; details: read-out: Drug metabolism; how it was run: as §1
[14] = Drug metabolism in New Zealand White rabbit liver S9 fraction assessed per 4 mg/ml of protein at 2 mM after 24 hrs by LC-MS/MS analysis in presence of 5 mM UDPGA; type: ADME, subcellular, Oryctolagus cuniculus; details: read-out: Drug metabolism; how it was run: as §1
[15] = Drug metabolism in New Zealand White rabbit liver microsomes assessed per mg/ml of protein at 0.2 mM after 24 hrs by LC-MS/MS analysis in presence of 5 mM UDPGA; type: ADME, Oryctolagus cuniculus, Microsome; details: read-out: Drug metabolism; how it was run: as §1
[16] = Drug metabolism in New Zealand White rabbit liver S9 fraction assessed per mg/ml of protein at 0.5 mM after 24 hrs by LC-MS/MS analysis in presence of 25 mM UDPGA; type: ADME, subcellular, Oryctolagus cuniculus; details: read-out: Drug metabolism; how it was run: as §1
[17] = Drug metabolism in New Zealand White rabbit liver S9 fraction assessed per mg/ml of protein at 2 mM after 24 hrs by LC-MS/MS analysis in presence of 5 mM UDPGA; type: ADME, subcellular, Oryctolagus cuniculus; details: read-out: Drug metabolism; how it was run: as §1
[18] = Drug metabolism in New Zealand White rabbit liver microsomes assessed per 4 mg/ml of protein at 2 mM after 24 hrs by LC-MS/MS analysis in presence of 5 mM UDPGA; type: ADME, Oryctolagus cuniculus, Microsome; details: read-out: Drug metabolism; how it was run: as §1
[19] = Drug metabolism in New Zealand White rabbit liver microsomes assessed per mg/ml of protein at 2 mM after 24 hrs by LC-MS/MS analysis in presence of 5 mM UDPGA; type: ADME, Oryctolagus cuniculus, Microsome; details: read-out: Drug metabolism; how it was run: as §1
[20] = Drug metabolism in New Zealand White rabbit liver S9 fraction assessed per 4 mg/ml of protein at 2 mM after 24 hrs by LC-MS/MS analysis in presence of 25 mM UDPGA; type: ADME, subcellular, Oryctolagus cuniculus; details: read-out: Drug metabolism; how it was run: as §1
[21] = Drug metabolism in New Zealand White rabbit liver microsomes assessed per 4 mg/ml of protein at 2 mM after 24 hrs by LC-MS/MS analysis in presence of 25 mM UDPGA; type: ADME, Oryctolagus cuniculus, Microsome; details: read-out: Drug metabolism; how it was run: as §1
[22] = Drug metabolism in calf liver microsomes assessed per mg/ml of protein at 2 mM after 24 hrs by LC-MS/MS analysis in presence of 5 mM UDPGA; type: ADME, Bos taurus, Microsome; details: cattle, read-out: Drug metabolism; how it was run: as §1
[23] = Drug metabolism in New Zealand White rabbit liver S9 fraction assessed per 20 mg of protein at 1 mM after 24 hrs by LC/MS analysis in presence of UDPGA; type: ADME, subcellular, Oryctolagus cuniculus; details: read-out: Drug metabolism
How it was run: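 Scale-up reaction with rabbit liver S9. Each mix was 10 mL with 20 mg S9 protein, 100 mM potassium phosphate pH 7.4, 1 mM substrate (from a 0.1 M DMSO stock), an NADPH regenerating system (1.3 mM NADP+, 3.3 mM glucose-6-phosphate, 0.4 U/mL G6PDH, 3.3 mM MgCl2) and 10 mM UDPGA. Six parallel vials were shaken 24 h at 37 °C, then pooled, methanol-quenched, and passed through C18 SPE and prep HPLC.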

[24] = Drug metabolism in New Zealand White rabbit liver microsomes assessed per 4 mg/ml of protein at 0.5 mM after 24 hrs by LC-MS/MS analysis in presence of 25 mM UDPGA; type: ADME, Oryctolagus cuniculus, Microsome; details: read-out: Drug metabolism; how it was run: as §1
[25] = Drug metabolism in New Zealand White rabbit liver S9 fraction assessed per 4 mg/ml of protein at 0.5 mM after 24 hrs by LC-MS/MS analysis in presence of 25 mM UDPGA; type: ADME, subcellular, Oryctolagus cuniculus; details: read-out: Drug metabolism; how it was run: as §1

Compound `COc1cc(OC)c2c(=O)[nH]c(-c3cc(C)c(OCCO)c(C)c3)nc2c1` [APABETALONE] has a metabolised at 24 h, 500 µM [1] of 56%, a metabolised at 24 h, 2000 µM [2] of 50.1% and a metabolised at 24 h, 500 µM [3] of 49.4%. For the same compound, the metabolised at 24 h, 200 µM [4] was 49.7%, the metabolised at 24 h, 200 µM [5] was 22.3% and the metabolised at 24 h, 500 µM [6] was 39.5%. The metabolised at 24 h, 500 µM [7] was 24.1%, the Activity [8] was < 1% and the metabolised at 24 h, 500 µM [9] was 23.2%. For the same compound, the metabolised at 24 h, 500 µM [10] was 33%, the Drug metabolism (Liver microsomes) was “Active” and the metabolised at 24 h, 200 µM [11] was 21.4%. The metabolised at 24 h, 2000 µM [12] was 39.7%, the metabolised at 24 h, 2000 µM [13] was 16.7% and the metabolised at 24 h, 2000 µM [14] was 30.3%. It also gave a metabolised at 24 h, 200 µM [15] of 34.6%, a metabolised at 24 h, 500 µM [16] of 25.7% and a metabolised at 24 h, 2000 µM [17] of 17.5%. The metabolised at 24 h, 2000 µM [18] was 30%, the metabolised at 24 h, 2000 µM [19] was 38.4% and the metabolised at 24 h, 2000 µM [20] was 35.2%. The metabolised at 24 h, 2000 µM [21] was 48.9%, the metabolised at 24 h, 2000 µM [22] was 40.9% and the metabolised at 24 h, 1000 µM [23] was 22%. For the same compound, the metabolised at 24 h, 500 µM [24] was 54.3% and the metabolised at 24 h, 500 µM [25] was 41.3%.
